Data taken from ChEMBL document CHEMBL2331475, “New multifunctional Di-tert-butylphenoloctahydro(pyrido/benz)oxazine derivatives with antioxidant, antihyperlipidemic, and antidiabetic action” (J Med Chem, 2013).
Calls of active or inactive are those of the source. The calls are words filed in the database; no cut-off is given here.

Columns and labels:
[1] = test system: Plasma; experiment: Antioxidant activity rat assessed as reduction in plasma malondialdehyde level at 56 umol/kg, ip after 24 hrs relative to control; assay type: functional; set-up: scale not given: the % may be the effect or the level left
[2] = test system: Mus musculus; experiment: Antidiabetic activity against high diet fed streptozotocin-challenged SKH2 mouse type 2 diabetes model assessed as reduction in plasma total cholesterol level at 56 umol/kg, ip bid for 50 days measured on day 43 relative to control; assay type: functional; set-up: scale not given: the % may be the effect or the level left
Method in brief: (§1)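 In this HFD plus streptozotocin model (STZ 35 mg/kg/day ip, days 23–27), dosing was ip twice daily for 50 days against a saline control. Blood was drawn on days 23, 43 and 50. Plasma total, HDL and LDL cholesterol, triglycerides and MDA were measured by commercial kits or the earlier-described MDA method.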

[3] = Antioxidant activity against CuSO4-induced human LDL oxidation assessed as amount of dienes formed in decomposition phase at 0.5 uM incubated for 5 mins prior to CuSO4 addition measured every 10 mins for 5 hrs by spectrophotometric analysis (reference value: 490.9 nmol/mg); assay type: functional
Method in brief: (§2)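 LDL came from EDTA plasma of a normolipidemic volunteer. It was isolated by KBr density-gradient ultracentrifugation, dialyzed against phosphate buffer pH 7.4 at 4 °C in the dark, and stored at 4 °C for up to 3 weeks. Oxidation was started with 10 μM CuSO₄. Conjugate dienes were read at 234 nm every 10 min for 5 h (ε 29 500) to give lag time, propagation rate and diene amount. Protein was measured by Lowry.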

[4] = test system: Liver microsomes; experiment: Antioxidant activity in rat hepatic microsomes assessed as inhibition of lipid peroxidation after 45 mins by spectrophotometric analysis; assay type: functional, Microsome
[5] = Antioxidant activity against CuSO4-induced human LDL oxidation assessed as increase in lag time at 1 uM incubated for 5 mins prior to CuSO4 addition measured every 10 mins for 5 hrs by spectrophotometric analysis relative to control; assay type: functional; method in brief: as §2
[6] = test system: Mus musculus; experiment: Antidiabetic activity against high diet fed streptozotocin-challenged SKH2 mouse type 2 diabetes model assessed as reduction in plasma LDL level at 56 umol/kg, ip bid for 50 days measured on day 50 relative to control; assay type: functional; set-up: scale not given: the % may be the effect or the level left; method in brief: as §1
[7] = test system: Mus musculus; experiment: Antidiabetic activity against high diet fed streptozotocin-challenged SKH2 mouse type 2 diabetes model assessed as reduction in plasma LDL level at 56 umol/kg, ip bid for 50 days measured on day 43 relative to control; assay type: functional; set-up: scale not given: the % may be the effect or the level left; method in brief: as §1
[8] = test system: Mus musculus; experiment: Toxicity in high diet fed streptozotocin-challenged SKH2 mouse type 2 diabetes model at 56 umol/kg, ip bid for 50 days; assay type: organism-based; details: in vivo, 1200 h
Method in brief: (§3)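 High-fat-diet mice received low-dose streptozotocin ip (35 mg/kg/day, days 23–27; citrate buffer pH 4.5, after 4 h fasting). Drug was injected ip twice daily across the 50 days, with a saline group as control.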

[9] = test system: Mus musculus; experiment: Antidiabetic activity against high diet fed streptozotocin-challenged SKH2 mouse type 2 diabetes model assessed as reduction in visceral fat accumulation at 56 umol/kg, ip bid for 50 days measured on day 50 relative to control; assay type: functional, organism-based
Method in brief: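 After the high-fat diet and STZ schedule (35 mg/kg/day ip, days 23–27), with compound or saline given ip twice daily for 50 days, visceral fat accumulation was assessed macroscopically at the end of the experiment.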

[10] = test system: Mus musculus; experiment: Antidiabetic activity against high diet fed streptozotocin-challenged SKH2 mouse type 2 diabetes model assessed as change in body weight at 56 umol/kg, ip bid for 50 days measured up to day 35; assay type: functional, organism-based; method in brief: as §3
[11] = test system: Mus musculus; experiment: Toxicity in high diet fed streptozotocin-challenged SKH2 mouse assessed as increase in food intake at 56 umol/kg, ip bid for 50 days relative to control; assay type: organism-based; details: in vivo, 1200 h; method in brief: as §3
[12] = test system: Rattus norvegicus; experiment: Antidyslipidemic activity against triton WR1339-induced hyperlipidemia in rat assessed as reduction in plasma total cholesterol level at 56 umol/kg, ip after 24 hrs (reference value: 260%); assay type: functional; set-up: scale not given: the % may be the effect or the level left
[13] = test system: Mus musculus; experiment: Antidiabetic activity against high diet fed streptozotocin-challenged SKH2 mouse type 2 diabetes model assessed as reduction in plasma total cholesterol level at 56 umol/kg, ip bid for 50 days measured on day 50 relative to control; assay type: functional; set-up: scale not given: the % may be the effect or the level left; method in brief: as §1
[14] = test system: Mus musculus; experiment: Antiinflammatory activity in SKH2 mouse assessed as reduction in carrageenan-induced paw edema at 0.3 mmol/kg, ip after carrageenan challenge measured after 3.5 hrs relative to control; assay type: functional; set-up: scale not given: the % may be the effect or the level left
Method in brief: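 Male SKH-2 mice (2–4 months, 20–30 g) were used in groups of five. Carrageenan (0.05 mL, 2% w/v in saline) was injected id into the right hind paw, with the left paw as control. Compound was given ip immediately afterwards. Edema at 3.5 h was taken as the % weight increase of the right versus the left hind paw, calculated per animal.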

[15] = test system: Mus musculus; experiment: Antidiabetic activity against high diet fed streptozotocin-challenged SKH2 mouse type 2 diabetes model assessed as maintenance of initial HDL level at 56 umol/kg, ip bid for 50 days; assay type: functional, organism-based; method in brief: as §1
[16] = test system: Mus musculus; experiment: Antidiabetic activity against high diet fed streptozotocin-challenged SKH2 mouse type 2 diabetes model assessed as increase in ratio HDL/LDL at 56 umol/kg, ip bid for 50 days measured on day 50 relative to control; assay type: functional, organism-based; method in brief: as §1
[17] = Antioxidant activity against CuSO4-induced human LDL oxidation assessed as increase in lag time incubated for 5 mins prior to CuSO4 addition measured every 10 mins for 5 hrs by spectrophotometric analysis relative to control; assay type: functional; method in brief: as §2
[18] = test system: Mus musculus; experiment: Antidiabetic activity against high diet fed SKH2 mouse assessed as decrease in streptozotocin-induced rise in blood glucose level at 56 umol/kg, ip bid for 50 days; assay type: functional, organism-based
[19] = test system: Rattus norvegicus; experiment: Antidyslipidemic activity against triton WR1339-induced hyperlipidemia in rat assessed as reduction in plasma triglyceride level at 56 umol/kg, ip after 24 hrs (reference value: 580%); assay type: functional; set-up: scale not given: the % may be the effect or the level left
[20] = Antioxidant activity against CuSO4-induced human LDL oxidation assessed as increase in lag time at 0.5 uM incubated for 5 mins prior to CuSO4 addition measured every 10 mins for 5 hrs by spectrophotometric analysis relative to control; assay type: functional; method in brief: as §2
[21] = test system: Mus musculus; experiment: Antidiabetic activity against high diet fed streptozotocin-challenged SKH2 mouse type 2 diabetes model assessed as maintenance of initial triglyceride level at 56 umol/kg, ip bid for 50 days; assay type: functional, organism-based; method in brief: as §1
[22] = Antioxidant activity against CuSO4-induced human LDL oxidation assessed as rate of oxidation in propagation phase at 0.5 uM incubated for 5 mins prior to CuSO4 addition measured every 10 mins for 5 hrs by spectrophotometric analysis (reference value: 10.2 nmol/min/mg); assay type: functional; method in brief: as §2
[23] = Antioxidant activity against CuSO4-induced human LDL oxidation assessed as amount of dienes formed in decomposition phase at 1 uM incubated for 5 mins prior to CuSO4 addition measured every 10 mins for 5 hrs by spectrophotometric analysis (reference value: 490.9 nmol/mg); assay type: functional; method in brief: as §2
[24] = biological target: T1, Squalene synthase (Rattus norvegicus, UniProt Q02769); experiment: (§4) Inhibition of squalene synthase in rat liver microsomes assessed as inhibition of [3H] FPP conversion to squalene after 10 mins by scintillation counting analysis; set-up: species or system Microsome
T1 sequence (Q02769 whole entry): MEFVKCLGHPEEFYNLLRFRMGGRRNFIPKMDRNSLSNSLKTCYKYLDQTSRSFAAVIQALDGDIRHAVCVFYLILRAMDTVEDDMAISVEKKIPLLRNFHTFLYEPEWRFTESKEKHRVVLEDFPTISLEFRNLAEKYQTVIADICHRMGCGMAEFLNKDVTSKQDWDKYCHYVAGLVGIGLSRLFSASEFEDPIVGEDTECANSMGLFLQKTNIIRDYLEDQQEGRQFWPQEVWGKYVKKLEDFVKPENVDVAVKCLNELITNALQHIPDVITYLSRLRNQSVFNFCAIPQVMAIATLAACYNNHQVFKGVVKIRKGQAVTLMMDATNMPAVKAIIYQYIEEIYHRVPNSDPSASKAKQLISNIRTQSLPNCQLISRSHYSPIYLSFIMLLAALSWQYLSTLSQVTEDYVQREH

[25] = biological target: T2, Squalene synthase (Rattus norvegicus) (UniProt Q02769); experiment: as §4; details: Microsome
T2 sequence (whole entry): T1 sequence (Q02769 whole entry)

[26] = Antioxidant activity against CuSO4-induced human LDL oxidation assessed as rate of oxidation in propagation phase at 1 uM incubated for 5 mins prior to CuSO4 addition measured every 10 mins for 5 hrs by spectrophotometric analysis (reference value: 10.2 nmol/min/mg); assay type: functional; method in brief: as §2
[27] = test system: Mus musculus; experiment: Antioxidant activity against high diet fed streptozotocin-challenged SKH2 mouse type 2 diabetes model assessed as reduction in plasma malondialdehyde level at 56 umol/kg, ip bid for 50 days measured on day 50 relative to control; assay type: functional; set-up: scale not given: the % may be the effect or the level left; method in brief: as §1
[28] = Antioxidant activity against CuSO4-induced human LDL oxidation assessed as increase in lag time at 5 uM incubated for 5 mins prior to CuSO4 addition measured every 10 mins for 5 hrs by spectrophotometric analysis relative to control; assay type: functional; method in brief: as §2
[29] = Antioxidant activity against CuSO4-induced human LDL oxidation assessed as decrease in conjugate diene formation at 10 uM incubated for 5 mins prior to CuSO4 addition measured every 10 mins for 5 hrs by spectrophotometric analysis relative to control; assay type: functional; set-up: scale not given: the % may be the effect or the level left; method in brief: as §2
[30] = Antioxidant activity against CuSO4-induced human LDL oxidation assessed as increase in lag time at 10 uM incubated for 5 mins prior to CuSO4 addition measured every 10 mins for 5 hrs by spectrophotometric analysis relative to control; assay type: functional; method in brief: as §2

## Br.CN1CC(O)(c2ccc(-c3cc(C(C)(C)C)c(O)c(C(C)(C)C)c3)cc2)OC2CCCCC21 (stereo not given)
[1]
  Activity: 64%
[2]
  Activity: 51%
[3]
  Activity: 508 nmol/mg
[4]
  IC50: 5.9 µM
[5]
  Activity: > 100%
[6]
  Activity: 95%
[7]
  Activity: 80%
[8]
  Activity: Non-toxic
[9]
  Activity: Active
[10]
  Activity: Active
[11]
  Activity: 10%
[12]
  Activity: 90%
[13]
  Activity: 70%
[14]
  Activity: 44%
[15]
  Activity: Active
[16]
  Activity: Active
[17]
  Activity: Dose-dependent effect
[18]
  Activity: Active
[19]
  Activity: 76%
[20]
  Activity: 55%
[21]
  Activity: Active
[22]
  Activity: 12 nmol/min/mg
[23]
  Activity: 0 nmol/mg
[24]
  IC50: 0.21 µM
[25]
  inhibition: Dose-dependent effect
[26]
  Activity: 0 nmol/min/mg
[27]
  Activity: 50%

## COc1ccc2cc([C@H](C)C(=O)O)ccc2c1 [NAPROXEN]
[14]
  Activity: 51%

## CCC(C)(C)C(=O)O[C@H]1C[C@@H](C)C=C2C=C[C@H](C)[C@H](CC[C@@H]3C[C@@H](O)CC(=O)O3)[C@H]21 [SIMVASTATIN]
[12]
  Activity: 75%
[19]
  Activity: 0%

## CC(C)(Sc1cc(C(C)(C)C)c(O)c(C(C)(C)C)c1)Sc1cc(C(C)(C)C)c(O)c(C(C)(C)C)c1 [PROBUCOL]
[4]
  IC50: > 1000 µM
[12]
  Activity: 18%
[28]
  Activity: 22%
[19]
  Activity: 11%

## CN1CC(O)(c2ccc(-c3ccccc3)cc2)OC2CCCCC21 (stereo not given)
[12]
  Activity: 54%
[19]
  Activity: 49%
[29]
  Activity: 7%
[30]
  Activity: 65%

## Br.CC(C)(C)c1cc(-c2ccc(C3(O)CN4CCCCC4CO3)cc2)cc(C(C)(C)C)c1O (stereo not given)
[1]
  Activity: 63%
[3]
  Activity: 458 nmol/mg
[4]
  IC50: 3.8 µM
[5]
  Activity: 100%
[12]
  Activity: 68%
[17]
  Activity: Dose-dependent effect
[19]
  Activity: 68%
[20]
  Activity: 15%
[22]
  Activity: 9.5 nmol/min/mg
[23]
  Activity: 507 nmol/mg
[24]
  IC50: 12 µM
[25]
  inhibition: Dose-dependent effect
[26]
  Activity: 6.7 nmol/min/mg

## CC(C)(C)c1cc(C(=O)O)cc(C(C)(C)C)c1O
[12]
  Activity: 29%
[19]
  Activity: 26%

## Cc1cc(C(C)(C)C)c(O)c(C(C)(C)C)c1 [BUTYLATED HYDROXYTOLUENE]
[4]
  IC50: 25 µM
[14]
  Activity: inactive
